Experimental data: ChEMBL document CHEMBL2177098, “Synthesis and evaluation of novel ¹⁸F labeled 2-pyridinylbenzoxazole and 2-pyridinylbenzothiazole derivatives as ligands for positron emission tomography (PET) imaging of β-amyloid plaques” (J Med Chem, 2012); call rule not given here

Key:
Bone [1] = assay: Drug uptake in ICR mouse bone at 370 kBq/100 ul, iv at 60 mins by gamma-counting analysis; type: ADME, organism-based, Bone element; conditions: in vivo, 1 h
Method in brief: (§1)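 Male ICR mice (5 weeks, about 20 g) got 18F tracer in saline (370 KBq per 100 μL) via tail vein; n = 5 per time point, killed at 2, 10, 30, 60 min. Organs weighed and γ-counted; percent dose per gram wet tissue from comparison with diluted injectate aliquots.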

Lung [2] = assay: Drug uptake in ICR mouse lung at 370 kBq/100 ul, iv at 2 mins by gamma-counting analysis; type: ADME, organism-based; conditions: in vivo; method in brief: as §1
Brain [3] = assay: Drug uptake in ICR mouse brain at 370 kBq/100 ul, iv at 10 mins by gamma-counting analysis; type: ADME, organism-based; conditions: in vivo; method in brief: as §1
Bone [4] = assay: Drug uptake in ICR mouse bone at 370 kBq/100 ul, iv at 2 mins by gamma-counting analysis; type: ADME, organism-based, Bone element; conditions: in vivo; method in brief: as §1
Lung [5] = assay: Drug uptake in ICR mouse lung at 370 kBq/100 ul, iv at 30 mins by gamma-counting analysis; type: ADME, organism-based; conditions: in vivo, 0.5 h; method in brief: as §1
Intestine [6] = assay: Drug uptake in ICR mouse intestine assessed per organ at 370 kBq/100 ul, iv at 30 mins by gamma-counting analysis; type: ADME, organism-based; conditions: in vivo, 0.5 h
Method in brief: (§2)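 Male ICR mice (5 weeks, about 20 g) got 18F tracer in saline (370 KBq per 100 μL) via tail vein; n = 5 per time point, killed at 2, 10, 30, 60 min. Organs removed and γ-counted against diluted injectate; expressed as % injected dose per organ.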

Spleen [7] = assay: Drug uptake in ICR mouse spleen at 370 kBq/100 ul, iv at 2 mins by gamma-counting analysis; type: ADME, organism-based; conditions: in vivo; method in brief: as §1
Blood [8] = assay: Drug uptake in ICR mouse blood at 370 kBq/100 ul, iv at 2 mins by gamma-counting analysis; type: ADME, organism-based; conditions: in vivo; method in brief: as §1
Lung [9] = assay: Drug uptake in ICR mouse lung at 370 kBq/100 ul, iv at 60 mins by gamma-counting analysis; type: ADME, organism-based; conditions: in vivo, 1 h; method in brief: as §1
Stomach [10] = assay: Drug uptake in ICR mouse stomach assessed per organ at 370 kBq/100 ul, iv at 2 mins by gamma-counting analysis; type: ADME, organism-based; conditions: in vivo; method in brief: as §2
Stomach [11] = assay: Drug uptake in ICR mouse stomach assessed per organ at 370 kBq/100 ul, iv at 60 mins by gamma-counting analysis; type: ADME, organism-based; conditions: in vivo, 1 h
Method in brief: (§3)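 Normal male ICR mice (5 weeks, about 20 g) received the ¹⁸F tracer in saline (370 KBq per 100 μL) by tail-vein injection. Groups of n = 5 were killed at 2, 10, 30 and 60 min. Organs were removed, weighed and γ-counted against diluted aliquots of the injectate, giving % dose per gram. Stomach and intestine were expressed per organ. The brain ratio is 2 min/60 min uptake. Values are mean ± SD.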

Heart [12] = assay: Drug uptake in ICR mouse heart at 370 kBq/100 ul, iv at 10 mins by gamma-counting analysis; type: ADME, organism-based; conditions: in vivo; method in brief: as §1
Liver [13] = assay: Drug uptake in ICR mouse liver at 370 kBq/100 ul, iv at 60 mins by gamma-counting analysis; type: ADME, organism-based; conditions: in vivo, 1 h; method in brief: as §1
Lung [14] = assay: Drug uptake in ICR mouse lung at 370 kBq/100 ul, iv at 10 mins by gamma-counting analysis; type: ADME, organism-based; conditions: in vivo; method in brief: as §1
[15] = Displacement of [125I]-IMPY from amyloid beta (1 to 42) fibrils after 2 hrs by gamma-counting analysis
Method in brief: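 Competition binding with aggregated Aβ1-42 fibrils and [125I]IMPY (60000−100000 cpm/100 μL) in 0.05% BSA (1 mL total); inhibitors 10⁻⁴−10^−8.5 M in ethanol. Incubated 37 °C for 2 h, then GF/B vacuum filtration with PBS (0.02 M, pH 7.4) washes and γ counting. Three repeats; IC50 converted to Ki by Cheng−Prusoff.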

Brain [16] = assay: Drug uptake in wild type C57BL6 mouse brain at 370 KBq/100 ul after 1 hr by autoradiographic analysis; type: ADME, tissue-based; conditions: in vitro
Method in brief: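 Paraffin brain sections from 12-month-old male control C57BL6 mice were deparaffinized through xylene and graded ethanol, then held in PBS (0.2 M, pH 7.4) for 30 min. They were incubated with the ¹⁸F tracer (370 KBq per 100 μL) for 1 h at room temperature. Sections were washed in 40% EtOH, rinsed with water for 1 min, dried, and exposed to a phosphor plate for 2 h. The same sections were then stained with thioflavin S.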

Intestine [17] = assay: Drug uptake in ICR mouse intestine assessed per organ at 370 kBq/100 ul, iv at 10 mins by gamma-counting analysis; type: ADME, organism-based; conditions: in vivo; method in brief: as §2
Blood [18] = assay: Drug uptake in ICR mouse blood at 370 kBq/100 ul, iv at 10 mins by gamma-counting analysis; type: ADME, organism-based; conditions: in vivo; method in brief: as §1
Brain [19] = assay: Drug uptake in ICR mouse brain at 370 kBq/100 ul, iv at 60 mins by gamma-counting analysis; type: ADME, organism-based; conditions: in vivo, 1 h; method in brief: as §1
Liver [20] = assay: Drug uptake in ICR mouse liver at 370 kBq/100 ul, iv at 10 mins by gamma-counting analysis; type: ADME, organism-based; conditions: in vivo; method in brief: as §1
Kidney [21] = assay: Drug uptake in ICR mouse kidney at 370 kBq/100 ul, iv at 60 mins by gamma-counting analysis; type: ADME, organism-based; conditions: in vivo, 1 h; method in brief: as §1
Heart [22] = assay: Drug uptake in ICR mouse heart at 370 kBq/100 ul, iv at 2 mins by gamma-counting analysis; type: ADME, organism-based; conditions: in vivo; method in brief: as §1
[23] = n-Octanol-PBS buffer partition coefficient, log D of the compound at 1.5 MBq after 3 mins at pH 7.4; type: physicochemical
Method in brief: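 The tracer was partitioned between n-octanol and PBS by vortexing for 3 min at room temperature, then centrifuged for 5 min at 3000 rpm. Samples of the octanol (50 μL) and aqueous (500 μL) layers were counted. log D is the log of the octanol/PBS counts-per-gram ratio. The octanol layer was repartitioned until values were consistent. Measured in triplicate and repeated three times.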

Intestine [24] = assay: Drug uptake in ICR mouse intestine assessed per organ at 370 kBq/100 ul, iv at 60 mins by gamma-counting analysis; type: ADME, organism-based; conditions: in vivo, 1 h; method in brief: as §2
Brain [25] = assay: Drug uptake in ICR mouse brain at 370 kBq/100 ul, iv at 2 mins by gamma-counting analysis; type: ADME, organism-based; conditions: in vivo; method in brief: as §1
Bone [26] = assay: Drug uptake in ICR mouse bone at 370 kBq/100 ul, iv at 10 mins by gamma-counting analysis; type: ADME, organism-based, Bone element; conditions: in vivo; method in brief: as §1
Blood [27] = assay: Drug uptake in ICR mouse blood at 370 kBq/100 ul, iv at 60 mins by gamma-counting analysis; type: ADME, organism-based; conditions: in vivo, 1 h; method in brief: as §1
Spleen [28] = assay: Drug uptake in ICR mouse spleen at 370 kBq/100 ul, iv at 60 mins by gamma-counting analysis; type: ADME, organism-based; conditions: in vivo, 1 h; method in brief: as §1
Bone [29] = assay: Drug uptake in ICR mouse bone at 370 kBq/100 ul, iv at 30 mins by gamma-counting analysis; type: ADME, organism-based, Bone element; conditions: in vivo, 0.5 h; method in brief: as §1
Blood [30] = assay: Drug uptake in ICR mouse blood at 370 kBq/100 ul, iv at 30 mins by gamma-counting analysis; type: ADME, organism-based; conditions: in vivo, 0.5 h; method in brief: as §1
Spleen [31] = assay: Drug uptake in ICR mouse spleen at 370 kBq/100 ul, iv at 10 mins by gamma-counting analysis; type: ADME, organism-based; conditions: in vivo; method in brief: as §1
Stomach [32] = assay: Drug uptake in ICR mouse stomach assessed per organ at 370 kBq/100 ul, iv at 10 mins by gamma-counting analysis; type: ADME, organism-based; conditions: in vivo; method in brief: as §2
Spleen [33] = assay: Drug uptake in ICR mouse spleen at 370 kBq/100 ul, iv at 30 mins by gamma-counting analysis; type: ADME, organism-based; conditions: in vivo, 0.5 h; method in brief: as §1
Liver [34] = assay: Drug uptake in ICR mouse liver at 370 kBq/100 ul, iv at 2 mins by gamma-counting analysis; type: ADME, organism-based; conditions: in vivo; method in brief: as §1
Heart [35] = assay: Drug uptake in ICR mouse heart at 370 kBq/100 ul, iv at 60 mins by gamma-counting analysis; type: ADME, organism-based; conditions: in vivo, 1 h; method in brief: as §1
Stomach [36] = assay: Drug uptake in ICR mouse stomach assessed per organ at 370 kBq/100 ul, iv at 30 mins by gamma-counting analysis; type: ADME, organism-based; conditions: in vivo, 0.5 h; method in brief: as §2
Kidney [37] = assay: Drug uptake in ICR mouse kidney at 370 kBq/100 ul, iv at 10 mins by gamma-counting analysis; type: ADME, organism-based; conditions: in vivo; method in brief: as §1
Intestine [38] = assay: Drug uptake in ICR mouse intestine assessed per organ at 370 kBq/100 ul, iv at 2 mins by gamma-counting analysis; type: ADME, organism-based; conditions: in vivo; method in brief: as §2
Brain [39] = assay: Drug uptake in ICR mouse brain at 370 kBq/100 ul, iv at 30 mins by gamma-counting analysis; type: ADME, organism-based; conditions: in vivo, 0.5 h; method in brief: as §1
Heart [40] = assay: Drug uptake in ICR mouse heart at 370 kBq/100 ul, iv at 30 mins by gamma-counting analysis; type: ADME, organism-based; conditions: in vivo, 0.5 h; method in brief: as §1
Kidney [41] = assay: Drug uptake in ICR mouse kidney at 370 kBq/100 ul, iv at 2 mins by gamma-counting analysis; type: ADME, organism-based; conditions: in vivo; method in brief: as §1
Kidney [42] = assay: Drug uptake in ICR mouse kidney at 370 kBq/100 ul, iv at 30 mins by gamma-counting analysis; type: ADME, organism-based; conditions: in vivo, 0.5 h; method in brief: as §1
Brain [43] = assay: Ratio of drug uptake in brain at 2 mins to drug uptake in brain at 60 mins in ICR mouse at 370 KBq/100 ul, iv; type: ADME, organism-based; conditions: in vivo; method in brief: as §3
Liver [44] = assay: Drug uptake in ICR mouse liver at 370 kBq/100 ul, iv at 30 mins by gamma-counting analysis; type: ADME, organism-based; conditions: in vivo, 0.5 h; method in brief: as §1

CN(C)c1ccc(-c2nc3cc(OCC[18F])ccc3o2)cn1
Drug uptake (Bone [1]): 1.88 % ID/g | Drug uptake (Lung [2]): 5.53 % ID/g | Drug uptake (Brain [3]): 3.41 % ID/g | Drug uptake (Bone [4]): 2.08 % ID/g | Drug uptake (Lung [5]): 1.85 % ID/g | Drug uptake (Intestine [6]): 38.88 %ID | Drug uptake (Spleen [7]): 3.22 % ID/g | Drug uptake (Blood [8]): 3.57 % ID/g | Drug uptake (Lung [9]): 1.79 % ID/g | Drug uptake (Stomach [10]): 2.44 %ID | Drug uptake (Stomach [11]): 2.79 %ID | Drug uptake (Heart [12]): 2.44 % ID/g | Drug uptake (Liver [13]): 3.19 % ID/g | Drug uptake (Lung [14]): 2.58 % ID/g | Ki [15]: 2.7 nM | Drug uptake (Brain [16]): Not Active | Drug uptake (Intestine [17]): 21.45 %ID | Drug uptake (Blood [18]): 2.05 % ID/g | Drug uptake (Brain [19]): 1.47 % ID/g | Drug uptake (Liver [20]): 10.72 % ID/g | Drug uptake (Kidney [21]): 1.82 % ID/g | Drug uptake (Heart [22]): 5.95 % ID/g | logD at 0.05 h [23]: 3.53 | Drug uptake (Intestine [24]): 37.02 %ID | Drug uptake (Brain [25]): 7.27 % ID/g | Drug uptake (Bone [26]): 1.27 % ID/g | Drug uptake (Blood [27]): 2.06 % ID/g | Drug uptake (Spleen [28]): 1.32 % ID/g | Drug uptake (Bone [29]): 1.56 % ID/g | Drug uptake (Blood [30]): 1.89 % ID/g | Drug uptake (Spleen [31]): 2.02 % ID/g | Drug uptake (Stomach [32]): 2.55 %ID | Drug uptake (Spleen [33]): 1.6 % ID/g | Drug uptake (Liver [34]): 15.7 % ID/g | Drug uptake (Heart [35]): 1.93 % ID/g | Drug uptake (Stomach [36]): 2.54 %ID | Drug uptake (Kidney [37]): 3.82 % ID/g | Drug uptake (Intestine [38]): 8.41 %ID | Drug uptake (Brain [39]): 1.76 % ID/g | Drug uptake (Heart [40]): 1.83 % ID/g | Drug uptake (Kidney [41]): 8.48 % ID/g | Drug uptake (Kidney [42]): 2.44 % ID/g | Ratio (Brain [43]): 4.95 | Drug uptake (Liver [44]): 4.39 % ID/g
